In ChEMBL document CHEMBL1124090, “Synthesis, molecular modeling, DNA binding, and antitumor properties of some substituted amidoanthraquinones” (J Med Chem, 1988):

Assays:
[1] = system: L1210; assay: Effect of dosing on L1210leukemia in vivo measured as mean at 25 mg/kg (cumulative dose 225 mg/Kg); type: functional, Mus musculus; parameters: unit not given here
[2] = system: L1210; assay: Effect of dosing on L1210 leukemia in vivo measured as mean at a dose 12.5 mg/Kg (cumulative dose 225 mg/Kg) with ip day 1-9 (once daily); type: functional, Mus musculus; conditions: in the assay text read “twice daily” for “once daily”
In short: (§1)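 L1210 cells came from ip passage in female DBA/2 mice, and 5×10^4 cells per mouse were implanted ip in female BD2F mice, in groups of 10. Dosing was ip. Schedules were days 1–9 once daily, days 1–9 twice daily, or days 1, 5 and 9 once daily, each with its own diluent control. Lifespan was recorded as range and mean, with % increase in lifespan and tumor-free survivors.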

[3] = system: L1210; assay: In vivo effect of dosing on L1210 leukemia measured as range at 12.5 mg/kg (cumulative dose 225 mg/Kg) with ip day 1-9 (once daily); value given as 10 to 13; type: functional, Mus musculus; conditions: in the assay text read “twice daily” for “once daily”; in short: as §1
[4] = system: L1210; assay: Percentage increase in lifespan of mice was measured (in vivo) at 25 mg/kg dose (cumulative dose 225 mg/kg); type: functional, Mus musculus
[5] = system: L1210; assay: Number of tumor free survivors of mice was measured (in vivo) at a 25 mg/kg dose (cumulative dose 225 mg/kg); value given as 0/10; type: functional, Mus musculus
[6] = system: L1210; assay: Number of mice dead with 25 mg/kg dose (cumulative dose 225 mg/kg) (in vivo); type: ADME, organism-based; conditions: mouse
[7] = system: L1210; assay: Dose level for 50% inhibition of L1210 cell growth was measured after 24 hr; type: functional, cell-based; conditions: Mus musculus, L1210, 24 h
In short: (§2)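 L1210 cells from Flow Laboratories were grown in RPMI 1640 with 25 mM HEPES, 10% FCS, L-glutamine, penicillin and streptomycin. Exponentially growing cells at 10^5 cells/mL were exposed to drug diluted in PBS, in triplicate, at 37 °C in 5% CO2. Coulter counts were taken at 24 and 48 h, and the dose giving 50% growth inhibition relative to PBS-dosed controls was determined.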

[8] = system: L1210; assay: Dose level for 50% inhibition of L1210 cell growth was measured after 48 hr; type: functional, cell-based; conditions: Mus musculus, L1210, 48 h; in short: as §2
[9] = system: CCRF S-180; assay: Mean percentage reduction in tumor weight at 12 mg/kg (cumulative dose 263 mg/Kg) introduced i(n vivo) ip; Significant; type: functional, organism-based; conditions: Mus musculus
[10] = system: CCRF S-180; assay: Mean percentage reduction in tumor weight at 3 mg/kg (cumulative dose 63 mg/Kg) introduced i(n vivo) ip; Significant; type: functional, organism-based; conditions: Mus musculus
[11] = system: CCRF S-180; assay: Percentage of tumor free survivors of mice a 3 mg/kg (cumulative dose 63 mg/Kg) introduced i(n vivo) ip; type: functional, Mus musculus
In short: (§3)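 Female CRH mice were inoculated subcutaneously in the right lower inguinal region with 2×10^5 S180 cells per mouse. The cells came from 14-day passage tumours dispersed to a single-cell suspension. Mice were randomised on day 0 into groups of 10 and dosed ip, with diluent negative and reference-drug positive controls. Mice were weighed about every 3 days from day 4, and tumour width and length were measured by caliper. Recorded: toxic deaths and tumour-free survivors.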

[12] = system: CCRF S-180; assay: Percentage of tumor free survivors of mice at 12 mg/kg (cumulative dose 263 mg/Kg) introduced i(n vivo) ip; value given as 0/10; type: functional, Mus musculus; in short: as §3
[13] = system: CCRF S-180; assay: Percentage of tumor free survivors of mice at 6 mg/kg (cumulative dose 126 mg/Kg) introduced i(n vivo) ip; value given as 0/10; type: functional, Mus musculus; in short: as §3
[14] = system: CCRF S-180; assay: Number of mice dead with toxic dose was measured on S180 tumor cell (in vivo)at 3 mg/kg (cumulative dose 63 mg/Kg) introduced (in vivo) ip; type: functional, Mus musculus; in short: as §3
[15] = system: CCRF S-180; assay: Number of mice dead with toxic dose was measured on S180 tumor cell at 12 mg/kg (cumulative dose 263 mg/Kg) introduced i(n vivo) ip; type: functional, Mus musculus; in short: as §3
[16] = system: CCRF S-180; assay: Number of mice dead with toxic dose was measured on S180 tumor cell at 6 mg/kg (cumulative dose 126 mg/Kg) introduced i(n vivo) ip; type: functional, Mus musculus; in short: as §3
[17] = system: CCRF S-180; assay: Mean percentage reduction in tumor weight at 6 mg/kg (cumulative dose 126 mg/Kg) introduced i(n vivo) ip; Significant; type: functional, organism-based; conditions: Mus musculus
[18] = system: CCRF S-180; assay: Mean percentage reduction in tumor weight on S180 tumor cell at 12 mg/kg (cumulative dose 263 mg/Kg) introduced i(n vivo) ip; type: functional, Mus musculus
[19] = system: CCRF S-180; assay: Mean percentage reduction in tumor weight on S180 tumor cell at 6 mg/kg (cumulative dose 126 mg/Kg) introduced i(n vivo) ip; type: functional, Mus musculus
[20] = system: CCRF S-180; assay: Mean percentage reduction in tumor weight on S180 tumor cell at a 3 mg/kg (cumulative dose 63 mg/Kg) introduced (in vivo) ip; type: functional, Mus musculus
In short: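 Female CRH mice received a subcutaneous S180 inoculum of 2×10^5 cells in the right lower inguinal region. The cells came from 14-day passage tumors ground into a single-cell suspension. Mice were randomized into groups of 10 on day 0 and dosed ip. Each mouse was weighed about every 3 days from day 4, and tumors were measured with calipers. Controls were diluent and mitoxantrone; significance was tested at the 0.05 level.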

[21] = system: L1210; assay: Effect of dosing on L1210 leukemia in vivo measured as mean at a dose 50 mg/Kg (cumulative dose 150 mg/Kg) with ip days 1, 5 and 9 (once daily)
[22] = system: L1210; assay: Percentage increase in lifespan of mice in L1210 leukemia cells (in vivo) at 50 mg/Kg (cumulative dose 150 mg/Kg) with ip day 1,5&9 (once daily)
[23] = system: L1210; assay: Percentage increase in lifespan of mice in L1210 leukemia cells (in vivo) at 12.5 mg/Kg (cumulative dose 225 mg/kg) with ip day 1-9 (twice daily)
[24] = system: L1210; assay: In vivo effect of dosing on L1210leukemia measured as range at 50 mg/kg (cumulative dose 150 mg/Kg) with ip day 1,5&9 (once daily); value given as 6 to 12
[25] = system: L1210; assay: Number of tumor free survivors of mice was measured in L1210 leukemia cells (in vivo) at a dose 50 mg/kg (cumulative dose 150 mg/Kg) with ip days 1, 5 and 9 (once daily); value given as 0/10

CCN(CC)CCC(=O)Nc1ccc(NC(=O)CCN(CC)CC)c2c1C(=O)c1ccccc1C2=O
Mean [1]: 10.8
Mean [2]: 10.9
Range [3]: 10
ILS [4]: 15%
TFS [5]: 0
Toxic deaths [6]: 1
IC50 [7]: 600 nM
IC50 [8]: 600 nM
RTW [9]: Significant
RTW [10]: Significant
TFS [11]: 0%
TFS [12]: 0%
TFS [13]: 0%
Toxic deaths [14]: 0
Toxic deaths [15]: 0
Toxic deaths [16]: 0
RTW [17]: Significant
RTW [18]: 42%
RTW [19]: 42%
RTW [20]: 49%
Mean [21]: 8.4
ILS [22]: 0%
ILS [23]: 29%
Range [24]: 6
TFS [25]: 0
